Data set [1] addresses Human immunodeficiency virus type 1 integrase (Human immunodeficiency virus 1, UniProt Q7ZJM1). Briefly: Inhibition of HIV1 recombinant integrase strand transfer activity.
In data set [2] the test system is Human immunodeficiency virus 1. Briefly: Antiviral activity against HIV1 3B infected in human MT4 cells after 3 days by ELISA in presence of 10% fetal bovine serum. The note with it: Human immunodeficiency virus 1, 3B, MT4, 72 h; read-out: CIC95. The data set is classed as functional. The gist of the method: (§1)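 HIV-1 infection spread was measured in cell culture (spread assay) under low-serum (10% fetal bovine serum) or high-serum (50% normal human serum) conditions.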

Data set [3] concerns Human immunodeficiency virus 1. Briefly: Antiviral activity against HIV1 3B infected in human MT4 cells after 3 days by ELISA in presence of 50% normal human serum. The data set is classed as functional. The note with it: Human immunodeficiency virus 1, 3B, MT4, 72 h; read-out: CIC95. An outline of the steps:
as §1

A further data set concerns MT4. Briefly: Cytotoxicity against human MT4 cells assessed as morphological changes up to 50 uM after 4 days. The data set is classed as cell-based. The following applies: mt4, 96 h.
Data set [4] in a line: Oral bioavailability in rat at 3 mg/kg. The data set is classed as ADME, organism-based. The note with it: in vivo. The gist of the method:
(§2)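 Rats were dosed at 3 mg/kg both intravenously and orally, and the plasma PK profile was obtained. Parameters were AUC, plasma half-life and oral bioavailability (F%). Plasma clearance was taken from the IV dose.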

The test system of a further data set is Rattus norvegicus. Briefly: AUC in rat plasma at 3 mg/kg, iv and po. The data set is classed as ADME, organism-based. More on the design: dose 3 mg/kg, route oral. The following applies: in vivo. An outline of the steps: as §2
The nature of data set [5]: Half life in rat plasma at 3 mg/kg, iv and po. The data set is classed as ADME, organism-based. Further details: dose 3 mg/kg, route oral. An outline of the steps:
as §2

Data set [6] is described as follows: Plasma clearance in rat at 3 mg/kg, iv. More on the design: dose 3 mg/kg, route intravenous. The data set is classed as ADME, organism-based. An outline of the steps: as §2

Some results are limits rather than exact numbers.

As a reminder, the IC50 is the concentration needed to halve the response being measured. What is called bioavailability is the share of a dose that reaches the circulation, judged against a reference dose that is usually intravenous. As usually defined, the AUC is the area under the concentration-time curve, a measure of exposure. The half-life is the time needed for the level to fall by half in the phase considered. As usually defined, the clearance is the volume of plasma or blood freed of the substance per unit of time.

Sequence of Human immunodeficiency virus type 1 integrase (Q7ZJM1 whole entry): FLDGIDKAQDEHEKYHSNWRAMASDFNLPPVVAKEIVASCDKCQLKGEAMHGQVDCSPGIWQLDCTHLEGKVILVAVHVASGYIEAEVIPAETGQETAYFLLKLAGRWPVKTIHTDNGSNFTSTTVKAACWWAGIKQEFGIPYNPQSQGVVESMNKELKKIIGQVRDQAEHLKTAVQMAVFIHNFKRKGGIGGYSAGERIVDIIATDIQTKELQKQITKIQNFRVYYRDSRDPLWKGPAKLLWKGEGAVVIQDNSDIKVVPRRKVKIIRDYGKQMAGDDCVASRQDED

For the compound `CCN(C(=O)c1ccncc1)c1cccn2c(=O)c(O)c(C(=O)NCc3ccc(F)cc3)nc12`, the IC50 in data set [1] was 50 nM. Moreover, the IC95 in data set [2] and in data set [3] was > 1 µM throughout. For the same compound, the Activity entry in the data set with MT4 is “Non-toxic”.

For `CCN(C(=O)c1ccccn1)c1cccn2c(=O)c(O)c(C(=O)NCc3ccc(F)cc3)nc12`, the IC50 in data set [1] was 21 nM. Moreover, the IC95 amounted to 0.25 µM in data set [2] and 1 µM in data set [3]. For the same compound, in the data set on MT4, the Activity entry is reported as “Non-toxic”.

Consider `CCN(C(=O)C(=O)N1CCCC1)c1cccn2c(=O)c(O)c(C(=O)NCc3ccc(F)cc3)nc12`, for which, in data set [1], the IC50 was 21 nM. Also, the IC95 in data set [2] came out at 0.031 µM; in data set [3], 1 µM. Further, the Activity result with MT4 is given as “Non-toxic”.

As for `O=C(NCc1ccc(F)cc1)c1nc2c(CN3CCOCC3)cccn2c(=O)c1O`, in data set [1], the IC50 was found to be 170 nM.

Consider `CC(=O)N1CCN(Cc2cccn3c(=O)c(O)c(C(=O)NCc4ccc(F)cc4)nc23)CC1`, for which the IC50 in data set [1] came to 185 nM.

In the case of `O=C(NCc1cccn2c(=O)c(O)c(C(=O)NCc3ccc(F)cc3)nc12)c1ccccc1`, the IC50 in data set [1] stood at 24 nM.

For `CN(C)C(=O)C(=O)N(C)c1cccn2c(=O)c(O)c(C(=O)NCc3ccc(F)cc3)nc12`, the concentration for half-maximal inhibition (IC50) in data set [1] was 26 nM. Moreover, the figures for the IC95 in data set [2] and in data set [3] were 0.125 µM and 0.5 µM, respectively. Besides, in the data set on MT4, the Activity entry is “Non-toxic”.

On to `CCN(CC)C(=O)C(=O)N(CC)c1cccn2c(=O)c(O)c(C(=O)NCc3ccc(F)cc3)nc12`, for which the IC50 in data set [1] came out at 19 nM. Further, the IC95 in data set [2] turned out to be 0.062 µM; in data set [3], 0.125 µM. Moreover, the Activity entry in the data set with MT4 is listed as “Non-toxic”.

Turning to `CCN(C(=O)C(=O)N1CCN(C)CC1)c1cccn2c(=O)c(O)c(C(=O)NCc3ccc(F)cc3)nc12`, the IC50 in data set [1] amounted to 21 nM. Besides, the IC95 in data set [2] came to 0.125 µM; in data set [3], 0.5 µM. Moreover, the Activity entry in the data set with MT4 is listed as “Non-toxic”.

In the case of `CNc1cccn2c(=O)c(O)c(C(=O)NCc3ccc(F)cc3)nc12`, the concentration for half-maximal inhibition (IC50) in data set [1] was 130 nM.

Take `O=C(Nc1cccn2c(=O)c(O)c(C(=O)NCc3ccc(F)cc3)nc12)c1ccccc1`: in data set [1], the IC50 came out at 18 nM.

In the case of `CCN(C(=O)CN1CCOCC1)c1cccn2c(=O)c(O)c(C(=O)NCc3ccc(F)cc3)nc12`, the IC50 in data set [1] worked out at 23 nM. Besides, the IC95 in data set [2] and in data set [3] was > 1 µM in each case. The Activity entry with MT4 was “Non-toxic”.

As to `CCNc1cccn2c(=O)c(O)c(C(=O)NCc3ccc(F)cc3)nc12`, the IC50 in data set [1] was 36 nM. The IC95 in data set [2] is 1.25 µM; in data set [3], > 1 µM. In the data set with MT4, the Activity result is recorded as “Non-toxic”.

With `CN(C)c1cccn2c(=O)c(O)c(C(=O)NCc3ccc(F)cc3)nc12`, the IC50 in data set [1] came out at 70 nM.

Turning to `CCCN(C(=O)C(=O)N(C)C)c1cccn2c(=O)c(O)c(C(=O)NCc3ccc(F)cc3)nc12`, the IC50 in data set [1] worked out at 18 nM. Further, the IC95 in data set [2] worked out at 0.031 µM; in data set [3], 0.5 µM. Further, in the data set with MT4, the Activity entry is on record as “Non-toxic”.

For the compound `CC(C)N(C(=O)C(=O)N(C)C)c1cccn2c(=O)c(O)c(C(=O)NCc3ccc(F)cc3)nc12`, in data set [1], the IC50 amounted to 21 nM. In addition, the IC95 in data set [2] is 0.062 µM; in data set [3] it was > 1 µM. Moreover, in the data set with MT4, the Activity result is “Non-toxic”.

With `CCN(C(=O)CN(C)C)c1cccn2c(=O)c(O)c(C(=O)NCc3ccc(F)cc3)nc12`, the IC50 in data set [1] was determined as 185 nM. Further, the IC95 in data set [2] and in data set [3] was > 1 µM in each case. Further, the Activity result in the data set on MT4 was “Non-toxic”.

Consider `CCN(C(=O)c1nnc(C)o1)c1cccn2c(=O)c(O)c(C(=O)NCc3ccc(F)cc3)nc12`, for which the IC50 in data set [1] was found to be 50 nM. For the same compound, the IC95 in data set [2] was 0.5 µM; in data set [3] it was > 1 µM. The Activity result with MT4 was “Non-toxic”.

With `CCN(C(=O)c1cscn1)c1cccn2c(=O)c(O)c(C(=O)NCc3ccc(F)cc3)nc12`, in data set [1], the half-inhibitory concentration (IC50) is 21 nM. The IC95 is 0.25 µM in data set [2] and > 1 µM in data set [3]. The Activity result in the data set with MT4 was “Non-toxic”.

For the compound `O=C(NCc1ccc(F)cc1)c1nc2ccccn2c(=O)c1O`, the IC50 in data set [1] was determined as 22 nM.

`CCN(C(=O)C(=O)N(C)C)c1cccn2c(=O)c(O)c(C(=O)NCc3ccc(F)cc3)nc12`: in data set [1], the IC50 amounted to 36 nM. The IC95 in data set [2] stood at 0.062 µM; in data set [3], 0.25 µM. Moreover, in the data set on MT4, the Activity entry is given as “Non-toxic”. Besides, the bioavailability in data set [4] was determined as 40%. The compound also returned an AUC in the data set on Rattus norvegicus of 2.9 µM·h. The compound further showed a half-life in data set [5] of 270 min. Further, in data set [6], the clearance is 24 mL/min/kg.

For the compound `CCN(C(=O)C(=O)N1CCOCC1)c1cccn2c(=O)c(O)c(C(=O)NCc3ccc(F)cc3)nc12`, the IC50 in data set [1] came out at 25 nM. Also, the IC95 was found to be 0.031 µM in data set [2] and 0.25 µM in data set [3]. Also, the Activity entry with MT4 is “Non-toxic”.

`Cc1cccn2c(=O)c(O)c(C(=O)NCc3ccc(F)cc3)nc12`: the IC50 in data set [1] was 9 nM.

Turning to `CCN(C(=O)c1ccno1)c1cccn2c(=O)c(O)c(C(=O)NCc3ccc(F)cc3)nc12`, in data set [1], the IC50 is 18 nM. Moreover, the IC95 is 0.5 µM in data set [2] and > 1 µM in data set [3]. Further, the Activity result in the data set on MT4 was “Non-toxic”.

Source of the values: ChEMBL document CHEMBL1153349, “3-Hydroxy-4-oxo-4H-pyrido[1,2-a]pyrimidine-2-carboxylates--a new class of HIV-1 integrase inhibitors” (Bioorg Med Chem Lett, 2009).
